Data reported in ChEMBL document CHEMBL1944580, “Synthesis of novel sulfonamide-1,2,4-triazoles, 1,3,4-thiadiazoles and 1,3,4-oxadiazoles, as potential antibacterial and antifungal agents. Biological evaluation and conformational analysis studies” (2012).
Values after ≈ are worked out from the molar mass of the structure shown.

Tests used:
Enterobacter cloacae [1] = assay: Antibacterial activity against Enterobacter cloacae human isolate treated for 24 hrs followed by sub-cultivated for 72 hrs by micro dilution method; format: functional
Summary of the method: (§1)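 2 µl from each well was serially subcultured into 100 µl fresh broth per well and incubated a further 72 h. MBC is the lowest concentration with no visible growth, taken as 99.5% killing of the original inoculum. Streptomycin and ampicillin were the positive controls.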

Bacillus cereus [2] = assay: Antibacterial activity against Bacillus cereus clinical isolate after 24 hrs by micro dilution method; format: functional
Summary of the method: (§2)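 Microdilution MIC in 96-well plates. Bacterial suspensions adjusted in sterile saline to 1.0 × 10^5 CFU/ml, giving 1.0 × 10^4 cfu per well in LB broth. Compounds tested at up to 1 mg/ml. Plates incubated 24 h. MIC taken as the lowest concentration with no visible growth under a binocular microscope. OD at 655 nm was also read against a blank and the positive control. Streptomycin and ampicillin were the positive controls.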

Salmonella typhimurium [3] = assay: Antibacterial activity against Salmonella Typhimurium ATCC 13311 treated for 24 hrs followed by sub-cultivated for 72 hrs by micro dilution method; format: functional, Salmonella enterica subsp. enterica serovar Typhimurium; settings: Salmonella enterica; summary of the method: as §1
Staphylococcus aureus [4] = assay: Antibacterial activity against Staphylococcus aureus ATCC 6538 treated for 24 hrs followed by sub-cultivated for 72 hrs by micro dilution method; format: functional; summary of the method: as §1
Listeria monocytogenes [5] = assay: Antibacterial activity against Listeria monocytogenes NCTC 7973 treated for 24 hrs followed by sub-cultivated for 72 hrs by micro dilution method; format: functional; summary of the method: as §1
Pseudomonas aeruginosa [6] = assay: Antibacterial activity against Pseudomonas aeruginosa ATCC 27853 treated for 24 hrs followed by sub-cultivated for 72 hrs by micro dilution method; format: functional; summary of the method: as §1
Escherichia coli [7] = assay: Antibacterial activity against Escherichia coli ATCC 35210 treated for 24 hrs followed by sub-cultivated for 72 hrs by micro dilution method; format: functional; summary of the method: as §1
Pseudomonas aeruginosa [8] = assay: Antibacterial activity against Pseudomonas aeruginosa ATCC 27853 after 24 hrs by micro dilution method; format: functional; settings: ATCC 27853, 24 h; summary of the method: as §2
Escherichia coli [9] = assay: Antibacterial activity against Escherichia coli ATCC 35210 after 24 hrs by micro dilution method; format: functional; settings: ATCC 35210, 24 h; summary of the method: as §2
Staphylococcus aureus [10] = assay: Antibacterial activity against Staphylococcus aureus ATCC 6538 after 24 hrs by micro dilution method; format: functional; settings: ATCC 6538, 24 h; summary of the method: as §2
Micrococcus flavus [11] = assay: Antibacterial activity against Micrococcus flavus ATCC 10240 after 24 hrs by micro dilution method; format: functional; settings: ATCC 10240, 24 h; summary of the method: as §2
Listeria monocytogenes [12] = assay: Antibacterial activity against Listeria monocytogenes NCTC 7973 after 24 hrs by micro dilution method; format: functional; settings: NCTC 7973, 24 h; summary of the method: as §2
Bacillus cereus [13] = assay: Antibacterial activity against Bacillus cereus clinical isolate treated for 24 hrs followed by sub-cultivated for 72 hrs by micro dilution method; format: functional; summary of the method: as §1
Enterobacter cloacae [14] = assay: Antibacterial activity against Enterobacter cloacae human isolate after 24 hrs by micro dilution method; format: functional; summary of the method: as §2
Salmonella typhimurium [15] = assay: Antibacterial activity against Salmonella Typhimurium ATCC 13311 after 24 hrs by micro dilution method; format: functional, Salmonella enterica subsp. enterica serovar Typhimurium; settings: Salmonella enterica, ATCC 13311, 24 h; summary of the method: as §2
Micrococcus flavus [16] = assay: Antibacterial activity against Micrococcus flavus ATCC 10240 treated for 24 hrs followed by sub-cultivated for 72 hrs by micro dilution method; format: functional; summary of the method: as §1
Penicillium ochrochloron [17] = assay: Antifungal activity against Penicillium ochrochloron ATCC 9112 after 72 hrs by serial dilution method; format: functional; settings: ATCC 9112, 72 h
Summary of the method: (§3)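 Modified microdilution MIC. Spores were washed from malt agar cultures with sterile 0.85% saline containing 0.1% Tween 80 and adjusted to about 1.0 × 10^5 per 100 µl well in malt broth. Compounds were dissolved in DMSO (1 mg/ml). Plates incubated 72 h at 28 °C. MIC is the lowest concentration with no visible growth under a binocular microscope. Bifonazole and ketoconazole were the references.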

Aspergillus flavus [18] = assay: Antifungal activity against Aspergillus flavus ATCC 9643 after 72 hrs by serial dilution method; format: functional; settings: ATCC 9643, 72 h; summary of the method: as §3
Fulvia fulva [19] = assay: Antifungal activity against Fulvia fulva after 72 hrs by serial dilution method; format: functional; summary of the method: as §3
Trichoderma viride [20] = assay: Antifungal activity against Trichoderma viride IAM 5061 after 72 hrs by serial dilution method; format: functional; settings: IAM 5061, 72 h; summary of the method: as §3
Aspergillus niger [21] = assay: Antifungal activity against Aspergillus niger ATCC 6275 treated for 72 hrs followed by sub-cultivated for 5 days by serial dilution method; format: functional
Summary of the method: (§4)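 MFC obtained after the 72 h, 28 °C malt-broth microdilution (spore inoculum about 1.0 × 10^5 per well, compounds from 1 mg/ml DMSO). 2 µl was serially subcultured into 100 µl broth per well and incubated a further 5 days at 28 °C. MFC is the lowest concentration with no visible growth, taken as 99.5% killing of the original inoculum.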

Aspergillus fumigatus [22] = assay: Antifungal activity against Aspergillus fumigatus human isolate treated for 72 hrs followed by sub-cultivated for 5 days by serial dilution method; format: functional; summary of the method: as §4
Aspergillus fumigatus [23] = assay: Antifungal activity against Aspergillus fumigatus human isolate after 72 hrs by serial dilution method; format: functional; summary of the method: as §3
Penicillium ochrochloron [24] = assay: Antifungal activity against Penicillium ochrochloron ATCC 9112 treated for 72 hrs followed by sub-cultivated for 5 days by serial dilution method; format: functional; summary of the method: as §4
Aspergillus flavus [25] = assay: Antifungal activity against Aspergillus flavus ATCC 9643 treated for 72 hrs followed by sub-cultivated for 5 days by serial dilution method; format: functional; summary of the method: as §4
Fulvia fulva [26] = assay: Antifungal activity against Fulvia fulva treated for 72 hrs followed by sub-cultivated for 5 days by serial dilution method; format: functional; summary of the method: as §4
Talaromyces funiculosus [27] = assay: Antifungal activity against Penicillium funiculosum ATCC 36839 after 72 hrs by serial dilution method; format: functional; settings: ATCC 36839, 72 h; summary of the method: as §3
Aspergillus versicolor [28] = assay: Antifungal activity against Aspergillus versicolor ATCC 11730 treated for 72 hrs followed by sub-cultivated for 5 days by serial dilution method; format: functional; summary of the method: as §4
Trichoderma viride [29] = assay: Antifungal activity against Trichoderma viride IAM 5061 treated for 72 hrs followed by sub-cultivated for 5 days by serial dilution method; format: functional; summary of the method: as §4
Aspergillus versicolor [30] = assay: Antifungal activity against Aspergillus versicolor ATCC 11730 after 72 hrs by serial dilution method; format: functional; settings: ATCC 11730, 72 h; summary of the method: as §3
Talaromyces funiculosus [31] = assay: Antifungal activity against Penicillium funiculosum ATCC 36839 treated for 72 hrs followed by sub-cultivated for 5 days by serial dilution method; format: functional; summary of the method: as §4
Aspergillus niger [32] = assay: Antifungal activity against Aspergillus niger ATCC 6275 after 72 hrs by serial dilution method; format: functional; settings: ATCC 6275, 72 h; summary of the method: as §3

| Structure (SMILES) | MBC (Enterobacter cloacae [1]) [µM] | MIC (Bacillus cereus [2]) [µM] | MBC (Salmonella typhimurium [3]) [µM] | MBC (Staphylococcus aureus [4]) [µM] | MBC (Listeria monocytogenes [5]) [µM] | MBC (Pseudomonas aeruginosa [6]) [µM] | MBC (Escherichia coli [7]) [µM] | MIC (Pseudomonas aeruginosa [8]) [µM] | MIC (Escherichia coli [9]) [µM] | MIC (Staphylococcus aureus [10]) [µM] | MIC (Micrococcus flavus [11]) [µM] | MIC (Listeria monocytogenes [12]) [µM] | MBC (Bacillus cereus [13]) [µM] | MIC (Enterobacter cloacae [14]) [µM] | MIC (Salmonella typhimurium [15]) [µM] | MBC (Micrococcus flavus [16]) [µM] | MIC (Penicillium ochrochloron [17]) [µM] | MIC (Aspergillus flavus [18]) [µM] | MIC (Fulvia fulva [19]) [µM] | MIC (Trichoderma viride [20]) [µM] | also measured |
| --- | --- | --- | --- | --- | --- | --- | --- | --- | --- | --- | --- | --- | --- | --- | --- | --- | --- | --- | --- | --- | --- |
| CC1(C)S[C@@H]2[C@H](NC(=O)[C@H](N)c3ccccc3)C(=O)N2[C@H]1C(=O)O [AMPICILLIN] | 490 (≈ 171 µg/mL) | 250 (≈ 87.4 µg/mL) | 490 (≈ 171 µg/mL) | 370 (≈ 129 µg/mL) | 490 (≈ 171 µg/mL) | 1240 (≈ 433 µg/mL) | 740 (≈ 259 µg/mL) | 740 (≈ 259 µg/mL) | 370 (≈ 129 µg/mL) | 250 (≈ 87.4 µg/mL) | 250 (≈ 87.4 µg/mL) | 370 (≈ 129 µg/mL) | 370 (≈ 129 µg/mL) | 370 (≈ 129 µg/mL) | 250 (≈ 87.4 µg/mL) | 370 (≈ 129 µg/mL) |  |  |  |  |  |
| c1ccc(-c2ccc(C(c3ccccc3)n3ccnc3)cc2)cc1 (centres undefined) [BIFONAZOLE] |  |  |  |  |  |  |  |  |  |  |  |  |  |  |  |  | 480 (≈ 149 µg/mL) | 480 (≈ 149 µg/mL) | 320 (≈ 99.3 µg/mL) | 640 (≈ 199 µg/mL) | MFC (Aspergillus niger [21]): 640 µM (≈ 199 µg/mL); MFC (Aspergillus fumigatus [22]): 640 µM (≈ 199 µg/mL); MIC (Aspergillus fumigatus [23]): 480 µM (≈ 149 µg/mL); MFC (Penicillium ochrochloron [24]): 640 µM (≈ 199 µg/mL); MFC (Aspergillus flavus [25]): 640 µM (≈ 199 µg/mL); MFC (Fulvia fulva [26]): 640 µM (≈ 199 µg/mL); MIC (Talaromyces funiculosus [27]): 640 µM (≈ 199 µg/mL); MFC (Aspergillus versicolor [28]): 640 µM (≈ 199 µg/mL); MFC (Trichoderma viride [29]): 800 µM (≈ 248 µg/mL); MIC (Aspergillus versicolor [30]): 320 µM (≈ 99.3 µg/mL); MFC (Talaromyces funiculosus [31]): 800 µM (≈ 248 µg/mL); MIC (Aspergillus niger [32]): 480 µM (≈ 149 µg/mL) |
| CC(=O)N1CCN(c2ccc(OCC3COC(Cn4ccnc4)(c4ccc(Cl)cc4Cl)O3)cc2)CC1 (centres undefined) [KETOCONAZOLE] |  |  |  |  |  |  |  |  |  |  |  |  |  |  |  |  | 3800 (≈ 2020 µg/mL) | 2850 (≈ 1510 µg/mL) | 380 (≈ 202 µg/mL) | 4750 (≈ 2520 µg/mL) | MFC (Aspergillus niger [21]): 950 µM (≈ 505 µg/mL); MFC (Aspergillus fumigatus [22]): 950 µM (≈ 505 µg/mL); MIC (Aspergillus fumigatus [23]): 380 µM (≈ 202 µg/mL); MFC (Penicillium ochrochloron [24]): 3800 µM (≈ 2020 µg/mL); MFC (Aspergillus flavus [25]): 3800 µM (≈ 2020 µg/mL); MFC (Fulvia fulva [26]): 950 µM (≈ 505 µg/mL); MIC (Talaromyces funiculosus [27]): 380 µM (≈ 202 µg/mL); MFC (Aspergillus versicolor [28]): 950 µM (≈ 505 µg/mL); MFC (Trichoderma viride [29]): 5700 µM (≈ 3030 µg/mL); MIC (Aspergillus versicolor [30]): 380 µM (≈ 202 µg/mL); MFC (Talaromyces funiculosus [31]): 950 µM (≈ 505 µg/mL); MIC (Aspergillus niger [32]): 380 µM (≈ 202 µg/mL) |
| CN[C@@H]1[C@H](O[C@H]2[C@H](O[C@H]3[C@H](O)[C@@H](O)[C@H](N=C(N)N)[C@@H](O)[C@@H]3N=C(N)N)O[C@@H](C)[C@]2(O)C=O)O[C@@H](CO)[C@H](O)[C@H]1O [STREPTOMYCIN] | 340 (≈ 198 µg/mL) | 90 (≈ 52.3 µg/mL) | 340 (≈ 198 µg/mL) | 90 (≈ 52.3 µg/mL) | 340 (≈ 198 µg/mL) | 340 (≈ 198 µg/mL) | 520 (≈ 302 µg/mL) | 170 (≈ 98.9 µg/mL) | 260 (≈ 151 µg/mL) | 40 (≈ 23.3 µg/mL) | 170 (≈ 98.9 µg/mL) | 170 (≈ 98.9 µg/mL) | 170 (≈ 98.9 µg/mL) | 170 (≈ 98.9 µg/mL) | 170 (≈ 98.9 µg/mL) | 340 (≈ 198 µg/mL) |  |  |  |  |  |
